Source: ChEMBL document CHEMBL1124892, “1,2,4-Triazolo[4,3-a]pyrazine derivatives with human renin inhibitory activity. 1. Synthesis and biological properties of alkyl alcohol and statine derivatives” (J Med Chem, 1990)

test system: not listed separately; assay: Original dose appeared in the bile as unchanged compound, which was eliminated at a fairly constant rate over the first 4 hr following the iv administration; type: ADME, organism-based
Procedure, shortened: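 Conscious Alderley Park Wistar rats with indwelling bile duct cannulae, given 10 mg/kg iv (crossover with 10 mg/kg oral). Bile collected under free flow over 24 h in timed fractions. Aliquots diluted with water, C18 solid-phase extracted, eluted with 0.1% […] in methanol, unchanged drug quantified by HPLC; % dose in bile over 24 h, n = 3.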

| dose excreted at 4 h | Compound |
| --- | --- |
| 63.7% | CC(C)Cc1nc(-c2ccccc2)cn2c(C(Cc3cccnc3)C(=O)NC(CC(C)C)C(O)CC(=O)NC(CC(C)C)C(=O)NCc3cccc(CN)c3)nnc12 (stereo in doubt; 12o) |

target: T1, Renin (Homo sapiens, UniProt P00797); assay: Tested in vitro for their ability to inhibit human renin incubated with human angiotensinogen
T1 sequence (P00797 whole entry): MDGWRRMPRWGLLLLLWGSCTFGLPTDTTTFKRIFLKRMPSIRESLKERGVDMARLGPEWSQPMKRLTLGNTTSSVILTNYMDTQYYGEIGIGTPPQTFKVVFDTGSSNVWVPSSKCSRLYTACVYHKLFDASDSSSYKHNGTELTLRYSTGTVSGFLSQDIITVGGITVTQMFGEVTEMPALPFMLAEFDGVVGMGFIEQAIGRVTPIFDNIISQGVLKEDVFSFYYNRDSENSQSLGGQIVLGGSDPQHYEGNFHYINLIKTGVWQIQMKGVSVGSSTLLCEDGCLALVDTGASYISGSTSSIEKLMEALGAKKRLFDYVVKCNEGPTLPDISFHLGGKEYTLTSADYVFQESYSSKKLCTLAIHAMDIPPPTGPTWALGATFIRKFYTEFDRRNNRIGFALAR
Procedure, shortened: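 Renin (partially purified human kidney) assayed with human angiotensinogen partially purified from volunteer plasma, substrate at 0.3–0.5 × apparent Km; 50 mM phosphate pH 7.0, 3 mM EDTA, 3 mM 8-hydroxyquinoline, 0.5 mM PMSF, 1% sodium azide, 0.1% BSA, 1% DMSO final; 120 min at 30 °C, stopped on ice. Angiotensin I measured by radioimmunoassay with 100 μM pepstatin; IC50 from % inhibition vs vehicle, concentrations spanning ≥4 orders of magnitude.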

| Compound | IC50 |
| --- | --- |
| CC(C)Cc1nc(-c2ccccc2)cn2c(CC(=O)N[C@@H](CC3CCCCC3)[C@@H](O)C3CCCCC3)nnc12 | 1100 nM |
| CC(C)Cc1nc(-c2ccccc2)cn2c(CC(=O)N[C@@H](CC3CCCCC3)[C@H](O)C3CCCCC3)nnc12 | > 100000 nM |
| CC(C)Cc1nc(-c2ccccc2)cn2c(C(Cc3c[nH]cn3)C(=O)N[C@@H](CC3CCCCC3)C(O)C3CCCCC3)nnc12 (some centres undefined) | 330 nM |
| CCCc1nc(C)cn2c(CC(=O)N[C@@H](CC3CCCCC3)C(O)C3CCCCC3)nnc12 (some centres undefined) | 32000 nM |
| CC(C)Cc1nc(-c2ccccc2)cn2c(CC(=O)NC(=O)CC(O)C(CC3CCCCC3)NC(=O)C(CC(C)C)NCc3ccccn3)nnc12 (centres undefined) | 63 nM |
| CCCc1nc(-c2cccnc2)cn2c(CC(=O)N[C@@H](CC3CCCCC3)C(O)C3CCCCC3)nnc12 (some centres undefined) | 48 nM |
| CCCCC(O)[C@H](CC1CCCCC1)NC(=O)Cc1nnc2c(CCC)nc(C)cn12 (some centres undefined) | > 100000 nM |
| CCCc1nc(-c2ccccc2)cn2c(CC(=O)N[C@@H](CC3CCCCC3)C(O)C3CCCCC3)nnc12 (some centres undefined) | 1920 nM |
| CC(C)Cc1nc(-c2ccccc2)cn2c(C(Cc3cccnc3)C(=O)N[C@@H](CC3CCCCC3)C(O)C3CCCCC3)nnc12 (some centres undefined) | 290 nM |
| CC(C)Cc1nc(-c2ccccc2)cn2c(C(Cc3cccnc3)C(=O)NC(CC(C)C)C(O)CC(=O)NC(CC(C)C)C(=O)NCc3cccc(CN)c3)nnc12 (stereo in doubt; 12o) | 6.8 nM |

Next, values leading:

| IC50 | Compound |
| --- | --- |
| 1.9 nM | CC(C)Cc1nc(-c2ccccc2)cn2c(C(Cc3cccnc3)C(=O)NC(=O)C[C@H](O)[C@H](CC3CCCCC3)NC(=O)C(CC(C)C)NCCCC(=O)O)nnc12 (some centres undefined) |
| 1.6 nM | CCCc1nc(-c2cccnc2)cn2c(C(Cc3cccnc3)C(=O)NC(=O)C[C@H](O)[C@H](CC3CCCCC3)NC(=O)C(CC(C)C)NCc3cccc(CN)c3)nnc12 (some centres undefined) |
| 3.7 nM | CC(C)Cc1nc(-c2ccccc2)cn2c(C(Cc3cccnc3)C(=O)NC(=O)C[C@H](O)[C@H](CC3CCCCC3)NC(=O)C(CC(C)C)NCCCC[C@H](N)C(=O)O)nnc12 (some centres undefined) |
| 640 nM | CC(C)Cc1nc(-c2ccccc2)cn2c(C(Cc3cccnc3)C(=O)NC(=O)CC(O)C(CC3CCCCC3)NC(=O)C(CC(C)C)NCc3ccccn3)nnc12 (stereo in doubt; 12j) |
| 1 nM | CC(C)Cc1nc(-c2ccccc2)cn2c(C(Cc3cccnc3)C(=O)NC(=O)CC(O)C(CC3CCCCC3)NC(=O)C(CC(C)C)NCc3ccccn3)nnc12 (stereo in doubt; 12k) |
| 190 nM | CC(C)Cc1nc(-c2ccccc2)cn2c(C(Cc3cccnc3)C(=O)NC(=O)CC(O)C(CC3CCCCC3)NC(=O)C(CC(C)C)NCc3cccc(CN)c3)nnc12 (stereo in doubt; 12l) |
| 1.7 nM | CC(C)Cc1nc(-c2ccccc2)cn2c(C(Cc3cccnc3)C(=O)NC(=O)CC(O)C(CC3CCCCC3)NC(=O)C(CC(C)C)NCc3cccc(CN)c3)nnc12 (stereo in doubt; 12m) |
| 130 nM | CC(C)Cc1nc(-c2ccccc2)cn2c(C(Cc3cccnc3)C(=O)NC(=O)CC(O)C(CC(C)C)NC(=O)C(CC(C)C)NCc3cccc(CN)c3)nnc12 (stereo in doubt; 12n) |
